The species named for one test is Homo sapiens. As to the kind of experiment: Inhibition of PKA (unknown origin) at 30 uM by microfluidic mobility shift assay relative to control. Put shortly:
(§1)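 Single-point screen in a 24-enzyme kinase panel using a microfluidic assay. Each compound was tested at […] with ATP at roughly the Km for each enzyme. The pan-AGC inhibitor H-89 served as an internal control on every plate.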

The target in test [1] is T1, Serine/threonine-protein kinase D2 (Homo sapiens) (UniProt Q9BZL6).
T1 sequence (whole entry): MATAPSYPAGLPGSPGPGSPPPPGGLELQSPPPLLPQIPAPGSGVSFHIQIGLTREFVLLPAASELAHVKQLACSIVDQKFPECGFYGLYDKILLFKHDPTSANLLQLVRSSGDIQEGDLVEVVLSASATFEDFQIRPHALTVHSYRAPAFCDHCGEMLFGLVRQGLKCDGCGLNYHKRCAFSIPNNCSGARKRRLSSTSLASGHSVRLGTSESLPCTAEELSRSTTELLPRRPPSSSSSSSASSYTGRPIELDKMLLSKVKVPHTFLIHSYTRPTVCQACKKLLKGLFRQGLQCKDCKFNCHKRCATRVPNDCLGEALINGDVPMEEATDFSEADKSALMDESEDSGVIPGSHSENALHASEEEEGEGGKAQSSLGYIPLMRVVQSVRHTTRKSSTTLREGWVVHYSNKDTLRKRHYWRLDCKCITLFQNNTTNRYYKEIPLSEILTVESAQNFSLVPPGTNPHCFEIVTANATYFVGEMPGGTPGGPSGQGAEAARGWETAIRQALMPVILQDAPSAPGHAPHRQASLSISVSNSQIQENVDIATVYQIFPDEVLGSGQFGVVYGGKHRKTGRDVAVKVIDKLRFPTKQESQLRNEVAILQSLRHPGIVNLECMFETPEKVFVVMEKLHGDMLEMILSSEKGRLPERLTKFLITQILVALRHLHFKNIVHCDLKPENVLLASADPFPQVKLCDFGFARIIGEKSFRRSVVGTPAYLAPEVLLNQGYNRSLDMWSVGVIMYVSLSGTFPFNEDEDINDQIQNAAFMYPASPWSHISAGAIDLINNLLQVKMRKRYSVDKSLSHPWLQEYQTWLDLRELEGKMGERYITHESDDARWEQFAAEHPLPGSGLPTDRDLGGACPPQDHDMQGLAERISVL
As to the kind of experiment: Inhibition of PKD2 (unknown origin) at 30 uM by microfluidic mobility shift assay relative to control. Summed up: as §1

For test [2], the target named is Protein kinase C (PKC) (Homo sapiens) (UniProt O94806+P41743+P17252+P05129+Q05655+P05771+Q05513+Q02156+P24723+Q15139+Q04759). Put plainly: Inhibition of PKC (unknown origin) at 30 uM by microfluidic mobility shift assay relative to control. Summed up:
as §1

Test [3] has as its target Insulin receptor (Homo sapiens) (UniProt P06213). As to the kind of experiment: Inhibition of INSR (unknown origin) at 30 uM by microfluidic mobility shift assay relative to control. Put shortly:
as §1

In test [4] the target is Glycogen synthase kinase-3 beta (Homo sapiens, UniProt P49841). As to the kind of experiment: Inhibition of GSK3beta (unknown origin) at 30 uM by microfluidic mobility shift assay relative to control. Put shortly:
as §1

Test [5] addresses RAC-beta serine/threonine-protein kinase (Homo sapiens, UniProt P31751). As to the kind of experiment: Inhibition of AKT2 (unknown origin) at 30 uM by microfluidic mobility shift assay relative to control. Put shortly:
as §1

The target of test [6] is T2, Serine/threonine-protein kinase Chk1 (Homo sapiens) (UniProt O14757).
T2 sequence (whole entry): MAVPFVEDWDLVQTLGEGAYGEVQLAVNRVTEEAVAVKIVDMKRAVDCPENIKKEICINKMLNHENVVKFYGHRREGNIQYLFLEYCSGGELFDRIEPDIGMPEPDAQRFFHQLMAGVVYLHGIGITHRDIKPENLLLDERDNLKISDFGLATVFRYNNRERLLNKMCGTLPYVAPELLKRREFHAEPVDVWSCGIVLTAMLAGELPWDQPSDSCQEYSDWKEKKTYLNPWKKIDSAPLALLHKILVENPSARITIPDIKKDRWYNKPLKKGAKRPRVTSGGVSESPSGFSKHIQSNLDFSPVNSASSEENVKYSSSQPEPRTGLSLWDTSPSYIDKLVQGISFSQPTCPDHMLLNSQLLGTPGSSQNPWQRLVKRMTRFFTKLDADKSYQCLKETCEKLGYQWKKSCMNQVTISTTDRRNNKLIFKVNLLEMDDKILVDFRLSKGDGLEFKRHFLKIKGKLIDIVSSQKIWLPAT
As to the kind of experiment: Inhibition of CHK1 (unknown origin) at 30 uM by microfluidic mobility shift assay relative to control. Summed up: as §1

Test [7] addresses T3, Aurora kinase A (Homo sapiens) (UniProt O14965).
T3 sequence (whole entry): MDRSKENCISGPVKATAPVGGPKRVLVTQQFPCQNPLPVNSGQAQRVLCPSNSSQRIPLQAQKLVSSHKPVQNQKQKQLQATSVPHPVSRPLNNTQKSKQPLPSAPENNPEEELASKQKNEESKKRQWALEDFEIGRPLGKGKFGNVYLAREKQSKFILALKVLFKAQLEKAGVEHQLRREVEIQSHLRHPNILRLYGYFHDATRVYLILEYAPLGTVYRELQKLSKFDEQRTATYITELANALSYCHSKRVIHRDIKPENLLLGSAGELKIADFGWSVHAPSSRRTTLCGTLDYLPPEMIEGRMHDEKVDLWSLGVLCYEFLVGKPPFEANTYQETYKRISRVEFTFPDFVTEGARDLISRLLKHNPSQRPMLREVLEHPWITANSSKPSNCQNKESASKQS
As to the kind of experiment: Inhibition of AURA (unknown origin) at 30 uM by microfluidic mobility shift assay relative to control. Put shortly: as §1

The target of test [8] is Tyrosine-protein kinase Lyn (Homo sapiens, UniProt P07948). As to the kind of experiment: Inhibition of LYN (unknown origin) at 30 uM by microfluidic mobility shift assay relative to control. Summed up:
as §1

The target in test [9] is Tyrosine-protein kinase Fyn (Homo sapiens, UniProt P06241). As to the kind of experiment: Inhibition of FYN (unknown origin) at 30 uM by microfluidic mobility shift assay relative to control. Summed up:
as §1

Test [10] concerns the target Ribosomal protein S6 kinase alpha-1 (Homo sapiens, UniProt Q15418). Put plainly: Inhibition of RSK1 (unknown origin) at 30 uM by microfluidic mobility shift assay relative to control. Put shortly: as §1
Test [11] addresses MAP kinase-activated protein kinase 2 (Homo sapiens) (UniProt P49137). Put plainly: Inhibition of MK2 (unknown origin) at 30 uM by microfluidic mobility shift assay relative to control. Summed up:
as §1

For test [12], the target named is Serine/threonine-protein kinase Chk2 (Homo sapiens, UniProt O96017). As to the kind of experiment: Inhibition of CHK2 (unknown origin) at 30 uM by microfluidic mobility shift assay relative to control. Summed up: as §1
The target in test [13] is Tyrosine-protein kinase ABL1 (Homo sapiens, UniProt P00519). Put plainly: Inhibition of ABL (unknown origin) at 30 uM by microfluidic mobility shift assay relative to control. Summed up: as §1
For test [14], the target named is Mitogen-activated protein kinase 3 (Homo sapiens, UniProt P27361). Put plainly: Inhibition of ERK1 (unknown origin) at 30 uM by microfluidic mobility shift assay relative to control. Summed up:
as §1

In test [15] the target is RAC-alpha serine/threonine-protein kinase (Homo sapiens, UniProt P31749). Put plainly: Inhibition of AKT1 (unknown origin) at 30 uM by microfluidic mobility shift assay relative to control. Put shortly:
as §1

Structures are written as SMILES.

MAP kinase-activated protein kinase 2 (Homo sapiens), sequence (P49137 whole entry, looked up): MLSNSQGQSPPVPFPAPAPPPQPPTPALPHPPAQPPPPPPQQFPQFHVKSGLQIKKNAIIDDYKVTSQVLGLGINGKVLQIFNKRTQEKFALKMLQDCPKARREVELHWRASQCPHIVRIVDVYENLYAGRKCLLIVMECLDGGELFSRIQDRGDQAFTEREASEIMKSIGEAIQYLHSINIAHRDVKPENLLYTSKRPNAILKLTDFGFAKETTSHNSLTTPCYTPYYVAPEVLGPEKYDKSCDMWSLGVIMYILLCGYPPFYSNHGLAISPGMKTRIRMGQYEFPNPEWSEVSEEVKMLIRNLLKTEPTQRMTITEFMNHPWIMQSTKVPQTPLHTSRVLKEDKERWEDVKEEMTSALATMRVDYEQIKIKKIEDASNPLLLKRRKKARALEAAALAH
Ribosomal protein S6 kinase alpha-1, sequence (Q15418 whole entry): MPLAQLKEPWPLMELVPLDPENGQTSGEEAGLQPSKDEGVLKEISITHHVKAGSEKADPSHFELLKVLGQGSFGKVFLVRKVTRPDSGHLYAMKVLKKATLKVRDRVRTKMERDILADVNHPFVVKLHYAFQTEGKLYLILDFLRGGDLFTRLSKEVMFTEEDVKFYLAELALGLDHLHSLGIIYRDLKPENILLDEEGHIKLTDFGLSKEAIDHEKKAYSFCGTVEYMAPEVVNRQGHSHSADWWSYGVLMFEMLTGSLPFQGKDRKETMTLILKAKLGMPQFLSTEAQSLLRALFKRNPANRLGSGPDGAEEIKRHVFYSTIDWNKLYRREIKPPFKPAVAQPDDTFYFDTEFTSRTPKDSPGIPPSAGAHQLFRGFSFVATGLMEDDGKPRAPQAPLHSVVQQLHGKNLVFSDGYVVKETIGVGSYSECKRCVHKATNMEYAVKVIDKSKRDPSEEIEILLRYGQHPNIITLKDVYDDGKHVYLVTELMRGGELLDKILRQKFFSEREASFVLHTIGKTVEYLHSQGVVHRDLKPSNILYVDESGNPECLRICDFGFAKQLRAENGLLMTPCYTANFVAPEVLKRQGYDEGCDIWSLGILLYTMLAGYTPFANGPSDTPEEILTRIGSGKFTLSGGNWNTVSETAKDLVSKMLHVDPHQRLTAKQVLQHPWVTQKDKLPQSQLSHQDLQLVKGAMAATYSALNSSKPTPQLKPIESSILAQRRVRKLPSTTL
Tyrosine-protein kinase Fyn, sequence (P06241 2-537 limits assumed): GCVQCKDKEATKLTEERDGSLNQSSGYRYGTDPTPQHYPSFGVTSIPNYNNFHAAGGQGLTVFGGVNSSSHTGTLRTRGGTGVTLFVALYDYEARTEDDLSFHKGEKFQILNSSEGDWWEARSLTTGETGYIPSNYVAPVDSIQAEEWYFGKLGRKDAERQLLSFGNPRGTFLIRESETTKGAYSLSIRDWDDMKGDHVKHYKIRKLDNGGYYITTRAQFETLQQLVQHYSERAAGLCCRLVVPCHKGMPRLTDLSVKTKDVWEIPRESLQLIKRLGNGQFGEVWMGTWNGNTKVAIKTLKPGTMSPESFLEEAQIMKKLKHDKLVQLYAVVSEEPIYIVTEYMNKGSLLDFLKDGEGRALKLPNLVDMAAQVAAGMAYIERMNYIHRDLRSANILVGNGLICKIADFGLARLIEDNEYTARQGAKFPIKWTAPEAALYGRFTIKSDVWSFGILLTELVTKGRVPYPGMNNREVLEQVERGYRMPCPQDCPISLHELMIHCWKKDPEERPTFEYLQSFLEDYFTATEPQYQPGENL
RAC-beta serine/threonine-protein kinase, sequence (P31751 whole entry): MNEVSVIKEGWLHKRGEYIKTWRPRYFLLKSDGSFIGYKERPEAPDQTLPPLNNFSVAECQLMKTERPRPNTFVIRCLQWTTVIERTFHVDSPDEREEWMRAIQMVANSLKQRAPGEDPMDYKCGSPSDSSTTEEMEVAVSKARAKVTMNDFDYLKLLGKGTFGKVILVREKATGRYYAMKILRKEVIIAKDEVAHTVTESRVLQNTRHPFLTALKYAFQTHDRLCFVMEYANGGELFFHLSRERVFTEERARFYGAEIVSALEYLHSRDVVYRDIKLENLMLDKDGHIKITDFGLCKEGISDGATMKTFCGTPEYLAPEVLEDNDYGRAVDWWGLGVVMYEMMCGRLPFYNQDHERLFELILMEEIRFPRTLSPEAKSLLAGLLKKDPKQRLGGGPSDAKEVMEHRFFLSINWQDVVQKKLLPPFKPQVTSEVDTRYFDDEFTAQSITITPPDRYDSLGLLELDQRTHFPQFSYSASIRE
RAC-alpha serine/threonine-protein kinase, sequence (P31749 whole entry): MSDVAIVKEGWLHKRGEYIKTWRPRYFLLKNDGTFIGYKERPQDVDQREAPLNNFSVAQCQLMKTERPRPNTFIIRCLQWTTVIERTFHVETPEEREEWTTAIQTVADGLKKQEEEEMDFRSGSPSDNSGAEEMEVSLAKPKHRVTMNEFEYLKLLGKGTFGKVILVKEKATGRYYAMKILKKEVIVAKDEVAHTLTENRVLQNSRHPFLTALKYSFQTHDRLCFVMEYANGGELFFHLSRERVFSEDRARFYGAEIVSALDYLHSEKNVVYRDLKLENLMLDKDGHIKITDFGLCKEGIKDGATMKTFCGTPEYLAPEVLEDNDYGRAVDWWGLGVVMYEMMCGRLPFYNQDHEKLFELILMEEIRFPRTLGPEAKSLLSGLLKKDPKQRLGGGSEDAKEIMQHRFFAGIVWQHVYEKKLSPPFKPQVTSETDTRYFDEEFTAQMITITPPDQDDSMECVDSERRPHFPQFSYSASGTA
Tyrosine-protein kinase Lyn, sequence (P07948 2-512 limits assumed): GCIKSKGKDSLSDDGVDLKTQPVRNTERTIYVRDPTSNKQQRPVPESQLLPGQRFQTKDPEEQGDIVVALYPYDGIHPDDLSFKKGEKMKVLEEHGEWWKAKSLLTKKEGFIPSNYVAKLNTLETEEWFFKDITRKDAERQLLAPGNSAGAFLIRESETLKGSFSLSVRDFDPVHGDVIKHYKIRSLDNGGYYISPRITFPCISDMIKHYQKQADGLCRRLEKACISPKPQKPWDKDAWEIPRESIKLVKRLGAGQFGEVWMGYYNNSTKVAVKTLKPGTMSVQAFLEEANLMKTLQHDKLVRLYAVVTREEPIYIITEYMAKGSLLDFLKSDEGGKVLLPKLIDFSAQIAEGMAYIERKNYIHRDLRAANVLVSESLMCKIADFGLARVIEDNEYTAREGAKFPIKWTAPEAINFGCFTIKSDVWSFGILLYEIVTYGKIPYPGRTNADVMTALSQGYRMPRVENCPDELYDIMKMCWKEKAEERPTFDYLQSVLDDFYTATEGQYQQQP
Mitogen-activated protein kinase 3, sequence (P27361 whole entry): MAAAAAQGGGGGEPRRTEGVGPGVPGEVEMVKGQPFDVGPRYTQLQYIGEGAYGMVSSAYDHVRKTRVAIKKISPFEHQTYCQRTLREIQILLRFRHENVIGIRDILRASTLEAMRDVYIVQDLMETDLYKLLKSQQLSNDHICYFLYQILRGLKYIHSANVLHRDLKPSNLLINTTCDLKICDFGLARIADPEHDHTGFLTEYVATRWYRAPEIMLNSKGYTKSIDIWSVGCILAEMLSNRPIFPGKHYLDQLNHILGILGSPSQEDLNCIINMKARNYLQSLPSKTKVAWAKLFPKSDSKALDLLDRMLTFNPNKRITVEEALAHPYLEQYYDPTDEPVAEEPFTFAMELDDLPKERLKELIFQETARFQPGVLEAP
Serine/threonine-protein kinase Chk2, sequence (O96017 whole entry): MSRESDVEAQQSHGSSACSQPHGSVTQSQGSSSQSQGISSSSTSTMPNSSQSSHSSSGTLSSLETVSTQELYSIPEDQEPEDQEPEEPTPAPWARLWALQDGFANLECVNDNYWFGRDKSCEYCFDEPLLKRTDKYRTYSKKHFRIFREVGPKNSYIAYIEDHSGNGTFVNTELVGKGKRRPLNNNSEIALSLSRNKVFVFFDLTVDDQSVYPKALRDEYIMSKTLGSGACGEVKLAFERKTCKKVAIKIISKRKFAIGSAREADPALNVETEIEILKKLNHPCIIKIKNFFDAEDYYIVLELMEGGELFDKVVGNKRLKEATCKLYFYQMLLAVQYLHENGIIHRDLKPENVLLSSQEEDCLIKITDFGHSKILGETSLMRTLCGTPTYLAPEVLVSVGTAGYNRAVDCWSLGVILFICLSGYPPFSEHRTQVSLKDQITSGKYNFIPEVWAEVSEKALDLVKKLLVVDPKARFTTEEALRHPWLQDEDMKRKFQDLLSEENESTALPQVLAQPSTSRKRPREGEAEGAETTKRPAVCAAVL
Glycogen synthase kinase-3 beta, sequence (P49841 whole entry, looked up): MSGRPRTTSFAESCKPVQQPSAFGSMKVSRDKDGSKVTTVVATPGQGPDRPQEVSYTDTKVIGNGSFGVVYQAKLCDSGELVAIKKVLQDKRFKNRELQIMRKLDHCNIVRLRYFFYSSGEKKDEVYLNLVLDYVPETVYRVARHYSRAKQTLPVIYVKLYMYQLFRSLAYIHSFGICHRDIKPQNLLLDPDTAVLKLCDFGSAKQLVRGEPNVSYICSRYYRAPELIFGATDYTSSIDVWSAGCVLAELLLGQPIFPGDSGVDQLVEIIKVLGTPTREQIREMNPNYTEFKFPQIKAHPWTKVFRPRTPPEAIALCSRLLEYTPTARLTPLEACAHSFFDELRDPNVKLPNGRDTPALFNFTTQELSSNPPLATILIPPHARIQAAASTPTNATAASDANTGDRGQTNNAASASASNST

As usually defined, the inhibition is the drop in the measured response relative to a control, in per cent. As to `c1ccc(CC2CCC3(CCN(c4ncnc5[nH]cnc45)CC3)NC2)cc1` (racemic), the inhibition was determined as 95% in the test filed under Homo sapiens; 30% in test [1]; 1% in test [2]; 18% in [3]; 14% in [4]; 36% in test [5]. Also, the inhibition in [6] worked out at 67%; in test [7], 89%; in test [8], 35%; in test [9], 20%; in test [10], 48%; in test [11], 15%. For the same compound, the inhibition in [12] is 58%; in test [13], 31%; in test [14], 31%; in test [15] it was 80%.

`c1nc(N2CCC3(CCCCN3)CC2)c2nc[nH]c2n1`: the inhibition in the test filed under Homo sapiens worked out at 98%; in test [1] it was 42%; in test [2], 0%; in [3], 4%; in test [4], 28%; in [5], 57%. The inhibition came out at 85% in [6]; 81% in test [7]; 52% in test [8]; 34% in test [9]; 60% in test [10]; 24% in [11]. Also, the inhibition in [12] stood at 58%; in [13], 33%; in [14], 46%; in test [15], 87%.

For `COC(=O)C1CCC2(CCN(c3ncnc4[nH]cnc34)CC2)NC1` (racemic), the inhibition in the test listed under Homo sapiens turned out to be 87%; in [1], 36%; in test [2], 0%; in [3], 10%; in test [4], 12%; in [5], 19%. The inhibition is 36% in test [6]; 64% in [7]; 16% in [8]; 6% in [9]; 35% in [10]; 6% in test [11]. The inhibition amounted to 16% in test [12], 18% in test [13], 14% in test [14] and 61% in test [15].

Regarding `O=S(=O)(c1cccc2cnccc12)N1CCC2(CCCNC2)CC1`, the inhibition in the test filed under Homo sapiens amounted to 77%; in [1], 15%; in test [2], 9%; in [3], 6%; in test [4], 5%; in test [5], 14%. For the same compound, the inhibition amounted to 8% in test [6]; 24% in test [7]; 5% in test [8]; 11% in test [9]; 29% in test [10]; 8% in [11]. The inhibition in test [12] was determined as 65%; in test [13], 0%; in test [14] it was 0%; in test [15], 0%.

Take `O=S(=O)(c1cccc2cnccc12)N1CCC2(CCCCN2)CC1`: the inhibition in the test filed under Homo sapiens came out at 89%; in [1], 24%; in test [2], 0%; in test [3], 3%; in [4], 28%; in test [5], 10%. Besides, the inhibition in test [6] came to 0%; in test [7] it was 71%; in [8], 18%; in [9], 9%; in test [10], 66%; in [11], 14%. Moreover, the inhibition was 26% in test [12], 12% in test [13], 0% in test [14] and 27% in test [15].

With `c1nc(N2CCC3(CCCN3)CC2)c2nc[nH]c2n1`, the inhibition in the test listed under Homo sapiens was found to be 98%; in test [1], 82%; in [2], 0%; in [3], 2%; in test [4], 19%; in [5] it was 72%. In addition, the inhibition was 85% in test [6]; 55% in [7]; 20% in [8]; 31% in [9]; 72% in test [10]; 48% in [11]. Further, the inhibition worked out at 81% in test [12], 26% in test [13], 53% in test [14] and 91% in test [15].

Consider `c1ccc(C2CCC3(CCN(c4ncnc5[nH]cnc45)CC3)NC2)cc1` (stereo not drawn), for which the inhibition in the test listed under Homo sapiens was determined as 96%; in test [1] it was 33%; in [2], 0%; in test [3], 31%; in test [4], 21%; in test [5], 41%. Also, the inhibition in test [6] was found to be 69%; in [7], 90%; in [8], 44%; in test [9], 18%; in [10], 64%; in test [11], 17%. For the same compound, the inhibition in [12] was 44%; in [13], 51%; in [14], 26%; in test [15], 85%.

`OC1CCNC2(CCN(c3ncnc4[nH]cnc34)CC2)C1` (racemic): the inhibition was determined as 98% in the test filed under Homo sapiens; 23% in test [1]; 0% in test [2]; 0% in test [3]; 19% in test [4]; 59% in test [5]. Besides, the inhibition in [6] is 80%; in [7], 63%; in test [8] it was 39%; in test [9] it was 28%; in [10], 40%; in test [11], 8%. The inhibition in test [12] was determined as 44%; in [13], 23%; in [14], 28%; in [15], 94%.

For the origin of these results see ChEMBL document CHEMBL2417369, “Synthesis and evaluation of heteroaryl substituted diazaspirocycles as scaffolds to probe the ATP-binding site of protein kinases” (Bioorg Med Chem, 2013).
